Active and inactive are the calls of the source. The calls are words filed in the database; no cut-off is given here.
Columns and labels:
[1] = Growth inhibition of HSF cells assessed as BrdU incorporation at 33.1 uM after 72 hrs by spectrophotometry; assay type: cell-based; details: human, read-out: GI
How it was run: (§1)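 Cells were seeded at 10⁴ cells/mL and preincubated. Compounds were dissolved in DMSO and added at two fixed concentrations, then incubated for 72 h. End-point was BrdU labelling with ELISA detection, read spectrophotometrically. Result is % growth inhibition versus untreated controls. Triplicates.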

[2] = system: Vero; test: Growth inhibition of african green monkey Vero cells assessed as BrdU incorporation at 33.1 uM after 72 hrs by spectrophotometry; assay type: cell-based; details: chlorocebus sabaeus; how it was run: as §1
[3] = Growth inhibition of human LS180 cells assessed as BrdU incorporation at 33.1 uM after 72 hrs by spectrophotometry; assay type: functional; details: LS180, 72 h, read-out: GI; how it was run: as §1
[4] = system: SiHa; test: Growth inhibition of human SiHa cells assessed as BrdU incorporation at 33.1 uM after 72 hrs by spectrophotometry; assay type: functional; details: read-out: GI; how it was run: as §1
[5] = system: T47D; test: Growth inhibition of human T47D cells assessed as BrdU incorporation at 33.1 uM after 72 hrs by spectrophotometry; assay type: functional; details: read-out: GI
How it was run: (§2)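 Each cell line was seeded at 10⁴ cells per mL and preincubated. Test agents were dissolved in DMSO, added at two examined concentrations (10 and 50 per mL by mass), and incubated for 72 h. The end-point was BrdU labeling and detection kit III read on an ELISA reader. Percent growth inhibition was calculated against untreated controls, in triplicate.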

[6] = Growth inhibition of HSF cells assessed as BrdU incorporation at 165.4 uM after 72 hrs by spectrophotometry; assay type: cell-based; details: human, read-out: GI; how it was run: as §1
[7] = Growth inhibition of african green monkey Vero cells assessed as BrdU incorporation at 165.4 uM after 72 hrs by spectrophotometry; assay type: cell-based; details: chlorocebus sabaeus, read-out: GI; how it was run: as §1
[8] = Growth inhibition of human LS180 cells assessed as BrdU incorporation at 165.4 uM after 72 hrs by spectrophotometry; assay type: functional; details: LS180, 72 h, read-out: GI; how it was run: as §1
[9] = system: SiHa; test: Growth inhibition of human SiHa cells assessed as BrdU incorporation at 165.4 uM after 72 hrs by spectrophotometry; assay type: functional; details: read-out: GI; how it was run: as §1
[10] = system: T47D; test: Growth inhibition of human T47D cells assessed as BrdU incorporation at 165.4 uM after 72 hrs by spectrophotometry; assay type: functional; details: read-out: GI; how it was run: as §2
[11] = Cytotoxicity against HSF cells assessed as cell viability at 1 uM after 24 hrs by MTT assay relative to control; assay type: cell-based; details: human, read-out: Activity
How it was run: (§3)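 Normal human skin fibroblasts (HSF, primary line) were exposed to DMSO-dissolved compound for 24 h. Viability was read by MTT tetrazolium reduction and expressed against untreated control set at 100%.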

[12] = Cytotoxicity against HSF cells assessed as cell viability at 50 uM after 24 hrs by MTT assay relative to control; assay type: cell-based; details: human, read-out: Activity; how it was run: as §3
[13] = Cytotoxicity against HSF cells assessed as cell viability at 100 uM after 24 hrs by MTT assay relative to control; assay type: cell-based; details: human, read-out: Activity; how it was run: as §3
[14] = system: Jurkat; test: Cytotoxicity against human Jurkat cells assessed as cell viability at 1 uM after 24 hrs by MTT assay relative to control; assay type: functional; details: read-out: Activity
How it was run: (§4)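 Jurkat T-cell leukaemia line grown in RPMI 1640 with 10% FBS, 2 mM L-glutamine and gentamycin at 37 °C, 5% CO2, kept in log phase. Compounds were dissolved in DMSO and applied for 24 h. Cells were washed in HEPES-buffered medium (pH 7.4) and given MTT at 0.5 mg/mL for 45 min at 37 °C. Formazan was dissolved in DMSO and read at 570 nm. Viability is % of control, from three independent measurements.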

[15] = system: Jurkat; test: Cytotoxicity against human Jurkat cells assessed as cell viability at 50 uM after 24 hrs by MTT assay relative to control; assay type: functional; details: read-out: Activity; how it was run: as §4
[16] = system: Jurkat; test: Cytotoxicity against human Jurkat cells assessed as cell viability at 100 uM after 24 hrs by MTT assay relative to control; assay type: functional; details: read-out: Activity; how it was run: as §4
[17] = system: SiHa; test: Growth inhibition of human SiHa cells assessed as BrdU incorporation at 32.6 uM after 72 hrs by spectrophotometry; assay type: functional; details: read-out: GI; how it was run: as §1
[18] = Growth inhibition of HSF cells assessed as BrdU incorporation at 32.6 uM after 72 hrs by spectrophotometry; assay type: cell-based; details: human, read-out: GI; how it was run: as §1
[19] = Growth inhibition of african green monkey Vero cells assessed as BrdU incorporation at 32.6 uM after 72 hrs by spectrophotometry; assay type: cell-based; details: chlorocebus sabaeus, read-out: GI; how it was run: as §1
[20] = Growth inhibition of human LS180 cells assessed as BrdU incorporation at 32.6 uM after 72 hrs by spectrophotometry; assay type: functional; details: LS180, 72 h, read-out: GI; how it was run: as §1
[21] = system: T47D; test: Growth inhibition of human T47D cells assessed as BrdU incorporation at 32.6 uM after 72 hrs by spectrophotometry; assay type: functional; details: read-out: GI; how it was run: as §2
[22] = Growth inhibition of HSF cells assessed as BrdU incorporation at 163.0 uM after 72 hrs by spectrophotometry; assay type: cell-based; details: human, read-out: GI; how it was run: as §1
[23] = Growth inhibition of african green monkey Vero cells assessed as BrdU incorporation at 163.0 uM after 72 hrs by spectrophotometry; assay type: cell-based; details: chlorocebus sabaeus, read-out: GI; how it was run: as §1
[24] = Growth inhibition of human LS180 cells assessed as BrdU incorporation at 163.0 uM after 72 hrs by spectrophotometry; assay type: functional; details: LS180, 72 h, read-out: GI; how it was run: as §1
[25] = system: SiHa; test: Growth inhibition of human SiHa cells assessed as BrdU incorporation at 163.0 uM after 72 hrs by spectrophotometry; assay type: functional; details: read-out: GI; how it was run: as §1
[26] = system: T47D; test: Growth inhibition of human T47D cells assessed as BrdU incorporation at 163.0 uM after 72 hrs by spectrophotometry; assay type: functional; details: read-out: GI; how it was run: as §2
[27] = system: LS180; test: Induction of DNA damage in human LS180 cells at 32.6 uM by pulsed field gel electrophoresis; assay type: functional, cell-based
How it was run: (§5)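 After treatment at 32.6, cells were washed twice with PBS. DNA was isolated with lysing buffer plus proteinase K, then purified. Cells were prepared as agarose plugs and run by pulsed field electrophoresis on a 1% agarose gel containing propidium iodide, at 120 V for 1.5 h at room temperature. Experiments were repeated three times.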

[28] = system: SiHa; test: Induction of DNA damage in human SiHa cells at 32.6 uM by pulsed field gel electrophoresis; assay type: functional, cell-based; how it was run: as §5
[29] = system: T47D; test: Induction of DNA damage in human T47D cells at 32.6 uM by pulsed field gel electrophoresis; assay type: functional, cell-based; how it was run: as §5
[30] = Induction of apoptosis in HSF cells after 72 hrs by annexin V-propidium iodide based assay; assay type: cell-based; details: human
How it was run: (§6)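 Cells were exposed for 72 h, then stained with an annexin V-FITC/propidium iodide detection kit. Apoptotic cells were counted by confocal microscopy using a 460–490 nm filter: yellow nuclei were early apoptosis, red were late, and unstained cells were living. 1000 cells were analysed per measurement, three independent measurements in all. Results are mean ± SD.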

[31] = system: T47D; test: Induction of apoptosis in human T47D cells after 72 hrs by annexin V-propidium iodide based assay; assay type: functional; how it was run: as §6
[32] = Growth inhibition of human LS180 cells assessed as BrdU incorporation after 72 hrs by spectrophotometry; assay type: functional, cell-based; details: LS180, 72 h
How it was run: (§7)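 Cancer cells were seeded at 10⁴ cells/mL, preincubated, then exposed for 72 h to DMSO-dissolved compound. Growth was read by BrdU labelling with ELISA spectrophotometry. IC50 was taken from 72 h dose–survival curves. Triplicates.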

[33] = system: SiHa; test: Growth inhibition of human SiHa cells assessed as BrdU incorporation after 72 hrs by spectrophotometry; assay type: functional, cell-based; how it was run: as §7
[34] = system: T47D; test: Growth inhibition of human T47D cells assessed as BrdU incorporation after 72 hrs by spectrophotometry; assay type: functional, cell-based; how it was run: as §7
[35] = system: Jurkat; test: Cytotoxicity against human Jurkat cells assessed as decrease in cell viability after 24 hrs by MTT assay; assay type: functional, cell-based
How it was run: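 Jurkat cells grown in RPMI 1640/10% FBS at 37 °C, 5% CO2, with 24 h exposure to DMSO-dissolved compound. Read-out was MTT reduction: 0.5 mg/mL in HEPES-buffered medium for 45 min, formazan in DMSO, absorbance at 570 nm. IC50 was taken from 24 h dose–survival curves.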

COc1ccc(N2CCn3c2nnc(C(=O)NN)c3=O)cc1
inhibition at 72 h, 33.1 µM [1]: 0% | growth inhibition (GI) [2]: 0% | inhibition of growth at 33.1 µM [3]: 1% | inhibition of growth at 33.1 µM [4]: 19% | inhibition of growth at 33.1 µM [5]: 1% | inhibition at 72 h, 165.4 µM [6]: 0% | inhibition at 72 h, 165.4 µM [7]: 0% | inhibition of growth at 165.4 µM [8]: 1% | inhibition of growth at 165.4 µM [9]: 18% | inhibition of growth at 165.4 µM [10]: 0% | viability at 24 h, 1 µM [11]: 98% | viability at 24 h, 50 µM [12]: 102% | viability at 24 h, 100 µM [13]: 100% | viability at 1 µM [14]: 97% | viability at 50 µM [15]: 97% | viability at 100 µM [16]: 100%

NNC(=O)c1nnc2n(c1=O)CCN2c1cccc(Cl)c1
inhibition of growth at 32.6 µM [17]: 45% | inhibition at 72 h, 32.6 µM [18]: 0% | inhibition at 72 h, 32.6 µM [19]: 20% | inhibition of growth at 32.6 µM [20]: 42% | inhibition of growth at 32.6 µM [21]: 26% | inhibition at 72 h, 163 µM [22]: 0% | inhibition at 72 h, 163 µM [23]: 29% | inhibition of growth at 163 µM [24]: 54% | inhibition of growth at 163 µM [25]: 63% | inhibition of growth at 163 µM [26]: 40% | Activity [27]: Active | Activity [28]: Active | Activity [29]: Active | Activity [30]: 1% | Activity [31]: 8.5% | viability at 24 h, 1 µM [11]: 108% | viability at 24 h, 50 µM [12]: 113% | viability at 24 h, 100 µM [13]: 105% | viability at 1 µM [14]: 100% | viability at 50 µM [15]: 116% | viability at 100 µM [16]: 115% | IC50 [32]: > 100 µM | IC50 [33]: 75.4 µM | IC50 [34]: > 100 µM | IC50 [35]: > 100 µM

From ChEMBL document CHEMBL1141657, “Synthesis, structure elucidation and identification of antitumoural properties of novel fused 1,2,4-triazine aryl derivatives” (Eur J Med Chem, 2008)
